≈ marks a conversion by molar mass, not a printed value.
Legend:
L1210 = test: Tested for inhibition of L1210 mouse leukemia cell growth in culture; assay type: functional, cell-based
In short: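 L1210 mouse leukemia cells were grown in culture with the test agent. The result was expressed as IC50, the concentration that inhibits cell growth by 50%.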

[1] = Compound was tested for its solubility in 0.20 M aqueous NaH2PO4 initially at pH 7; assay type: ADME; settings: 0.20 M aqueous NaH2PO4, pH 7
[2] = Compound was tested for its solubility in 0.01 M aqueous NaH2PO4 initially at pH 7; assay type: ADME; settings: 0.01 M aqueous NaH2PO4, pH 7
In short: (§1)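 Compound was dissolved to saturation in 0.01 M aqueous NaH2PO4 adjusted initially to pH 7. Solubility was reported as mg/mL, and the pH reached by the saturated solution was recorded.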

[3] = pH attained by the compound at saturation after dissolving in 0.01 M aqueous NaH2PO4 initially at pH 7; assay type: ADME; settings: buffer; in short: as §1
[4] = pH attained by the compound at saturation after dissolving in 0.20 M aqueous NaH2PO4 initially at pH 7; assay type: ADME; settings: buffer
Dihydrofolate reductase = molecular target: T1, Dihydrofolate reductase (Homo sapiens, UniProt P00374); test: Effect against dihydrofolate reductase (DHFR)
T1 sequence (P00374 whole entry): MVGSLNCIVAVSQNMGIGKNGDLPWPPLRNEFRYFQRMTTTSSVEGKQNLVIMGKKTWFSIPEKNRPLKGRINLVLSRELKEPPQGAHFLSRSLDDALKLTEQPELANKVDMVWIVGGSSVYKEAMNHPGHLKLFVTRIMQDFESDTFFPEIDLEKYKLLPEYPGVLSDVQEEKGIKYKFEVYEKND

Structure (SMILES) | IC50 (L1210) [µM] | other results
C=CCN(Cc1ccc2nc(OC)nc(O)c2c1)c1ccc(C(=O)NC(CCC(=O)O)C(=O)O)cc1 (stereo not drawn) | 16 | –
C#CCN(Cc1ccc2nc(NCCN)nc(O)c2c1)c1ccc(C(=O)NC(CCC(=O)O)C(=O)O)cc1 (stereo not drawn) | 97 | –
COc1nc(O)c2cc(CN(CCCO)c3ccc(C(=O)NC(CCC(=O)O)C(=O)O)cc3)ccc2n1 (stereo not drawn) | 80 | –
C#CCN(Cc1ccc2nc(OCC)nc(O)c2c1)c1ccc(C(=O)NC(CCC(=O)O)C(=O)O)cc1 (stereo not drawn) | > 100 | –
C#CCN(Cc1ccc2nc(OC)nc(O)c2c1)c1ccc(C(=O)NC(CCC(=O)O)C(=O)O)cc1 (stereo not drawn) | 1.9 | solubility [1]: 6600 µg/mL (≈ 13400 µM); solubility [2]: 1200 µg/mL (≈ 2440 µM); pH [3]: 4.93; pH [4]: 5.67
C#CCN(Cc1ccc2nc(N(C)C)nc(O)c2c1)c1ccc(C(=O)NC(CCC(=O)O)C(=O)O)cc1 (stereo not drawn) | > 100 | –
COc1nc(O)c2cc(CN(CCO)c3ccc(C(=O)NC(CCC(=O)O)C(=O)O)cc3)ccc2n1 (stereo not drawn) | 7.3 | –
C#CCN(Cc1ccc2nc(OCCO)nc(O)c2c1)c1ccc(C(=O)NC(CCC(=O)O)C(=O)O)cc1 (stereo not drawn) | > 100 | –
C#CCN(Cc1ccc2nc(NCCO)nc(O)c2c1)c1ccc(C(=O)NC(CCC(=O)O)C(=O)O)cc1 (stereo not drawn) | 47 | –
COc1nc(O)c2cc(CN(C)c3ccc(C(=O)NC(CCC(=O)O)C(=O)O)cc3)ccc2n1 (stereo not drawn) | 7 | –
C#CCN(Cc1ccc2nc(NCC(=O)O)nc(O)c2c1)c1ccc(C(=O)NC(CCC(=O)O)C(=O)O)cc1 (stereo not drawn) | > 100 | –
C#CCN(Cc1ccc2nc(SC)nc(O)c2c1)c1ccc(C(=O)NC(CCC(=O)O)C(=O)O)cc1 (stereo not drawn) | 13 | –
C#CCN(Cc1ccc2nc(-n3ccnc3)nc(O)c2c1)c1ccc(C(=O)NC(CCC(=O)O)C(=O)O)cc1 (stereo not drawn) | > 100 | –
C#CCN(Cc1ccc2[nH]c(N)nc(=O)c2c1)c1ccc(C(=O)NC(CCC(=O)O)C(=O)O)cc1 (stereo not drawn) | 3.4 | solubility [1]: 60 µg/mL (≈ 126 µM); solubility [2]: 50 µg/mL (≈ 105 µM); pH [3]: 5.76; pH [4]: 6.78
C#CCN(Cc1ccc2nc(Oc3ccccc3)nc(O)c2c1)c1ccc(C(=O)NC(CCC(=O)O)C(=O)O)cc1 (stereo not drawn) | > 100 | –

Continued, in another order:

IC50 (L1210) [µM] | Structure (SMILES) | other results
> 100 | C#CCN(Cc1ccc2nc(NCC)nc(O)c2c1)c1ccc(C(=O)NC(CCC(=O)O)C(=O)O)cc1 (stereo not drawn) | –
> 100 | C#CCN(Cc1ccc2nc(NCCN(C)C)nc(O)c2c1)c1ccc(C(=O)NC(CCC(=O)O)C(=O)O)cc1 (stereo not drawn) | –
100 | C#CCN(Cc1ccc2nc(OCCOC)nc(O)c2c1)c1ccc(C(=O)NC(CCC(=O)O)C(=O)O)cc1 (stereo not drawn) | –
67 | C#CCN(Cc1ccc2nc(Cl)nc(O)c2c1)c1ccc(C(=O)NC(CCC(=O)O)C(=O)O)cc1 (stereo not drawn) | –
12 | CCN(Cc1ccc2nc(OC)nc(O)c2c1)c1ccc(C(=O)NC(CCC(=O)O)C(=O)O)cc1 (stereo not drawn) | –
60 | C#CCN(Cc1ccc2nc(S)nc(O)c2c1)c1ccc(C(=O)NC(CCC(=O)O)C(=O)O)cc1 (stereo not drawn) | –
17 | COc1nc(O)c2cc(CN(CCF)c3ccc(C(=O)NC(CCC(=O)O)C(=O)O)cc3)ccc2n1 (stereo not drawn) | –
6.4 | COc1nc(O)c2cc(CNc3ccc(C(=O)NC(CCC(=O)O)C(=O)O)cc3)ccc2n1 (stereo not drawn) | Ki (Dihydrofolate reductase): ~0.6 µM
24 | C#CCN(Cc1ccc2nc(NC)nc(O)c2c1)c1ccc(C(=O)NC(CCC(=O)O)C(=O)O)cc1 (stereo not drawn) | –
